# Screening results (PubChem BioAssay)
# Rows were chosen to be rich in hits. Some 2.6% of all compounds tested hit in one or more screens of this group.
# SENP1 FRET inh: human SENP1 catalytic domain inhibitors, primary screen, biochemical, FRET, uHTS; Sentrin-specific protease 1 (Homo sapiens), Q9P0U3; recombinant SENP1 catalytic domain, CyPet-SUMO1-YPet FRET cleavage; inhibition, % at 10 µM; actives 0.21% (n = 360,000); AID 624204, 2012;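 active = inhibition at least 30% at 10 µM, raw YFP signal under a set limit, fluorescence ratio 0.5 to 1.5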
# Target sequence (Q9P0U3 419-644 limits assumed): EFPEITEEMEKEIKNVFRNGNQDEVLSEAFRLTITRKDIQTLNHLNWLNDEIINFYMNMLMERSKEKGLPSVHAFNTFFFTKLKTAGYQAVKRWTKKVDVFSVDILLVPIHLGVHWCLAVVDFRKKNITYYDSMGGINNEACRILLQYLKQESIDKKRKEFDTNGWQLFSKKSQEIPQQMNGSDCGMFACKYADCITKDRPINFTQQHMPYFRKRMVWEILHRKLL
#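 system = hSENP1 catalytic domain, recombinant | reagent = SFCypet-SUMO1-SFYpet substrate at 25 nM | doses = one dose per compound, 10 µM, 0.5% DMSO | incubation = enzyme reaction for 50 min at room temperature, dark | measured by = FRET, CFP and YFP emission | controls = no-enzyme low, enzyme-DMSO high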
# SENP6 inh: SENP6 protease inhibitors, primary screen, biochemical, luminescence, uHTS; Sentrin-specific protease 6 (Homo sapiens), Q9GZR1; Recombinant SENP6 catalytic domain, aminoluciferin luminescence; inhibition, % at 10 µM; actives 1.8% (n = 330,000); AID 2599, 2010;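 active = inhibition above about 50% at the single tested dose, limit read from the data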
# Platelet DG rel: inhibitors of platelet dense granule secretion, primary screen, cell-based, MLPCN, human platelets | human platelet-rich plasma, SFLLRN dense granule ATP release, luminescence | inhibition, %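 (compounds screened at 7.5 µM in platelet-rich plasma)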 | actives 0.22% (n = 300,000) | AID 1663, 2009;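 active = mean replicate score, as percent of positive control, at or above 50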
# SENP8 block-1: SENP8 protease inhibitors, primary screen, biochemical, luminescence | purified SENP8, Z-RLRGG-aminoluciferin cleavage | inhibition, % at 10 µM | actives 1.2% (n = 330,000); in the data active = inhibition above about 50%
# Target sequence (Q96LD8 whole entry, looked up): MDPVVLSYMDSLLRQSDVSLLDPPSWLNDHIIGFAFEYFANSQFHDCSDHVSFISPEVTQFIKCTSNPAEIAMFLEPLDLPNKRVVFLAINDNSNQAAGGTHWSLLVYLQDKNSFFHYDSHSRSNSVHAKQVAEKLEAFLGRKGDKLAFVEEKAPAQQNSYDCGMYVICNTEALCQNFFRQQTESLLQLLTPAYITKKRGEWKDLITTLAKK
# SENP7 block: SENP7 protease inhibitors, primary screen, biochemical, luminescence, uHTS. recombinant SENP7, Z-RLRGG-aminoluciferin luminescence, 40 min. inhibition, % at 5 µM. actives 1.5% (n = 330,000);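 active = inhibition above about 50% at the single test dose, limit read from the data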
# SENP8 block-2: human SENP8 protease inhibitors, primary screen, biochemical, fluorescence, Nedd8 protein substrate, uHTS. Sentrin-specific protease 8 (Homo sapiens), Q96LD8. actives 0.64% (n = 360,000). inhibition, % at 20 µM. AID 602440, 2012. recombinant SENP8; in the data active = inhibition mostly above about 40%, no sharp cut-off; inactive = mostly below about 27%
# SENP8 conf: SENP8 protease inhibitors, retest, confirmation, biochemical, luminescence, single concentration; Recombinant SENP8, Z-RLRGG-aminoluciferin luminescence, 60 min; actives 40% (n = 6,200); inhibition, % at 12.5 µM; shares compounds with SENP7 block;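 active = mean inhibition across replicates above about 50%, limit read from the data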
# SENP6 confirm: SENP6 protease inhibitors, confirmation, biochemical, luminescence, single concentration; actives 58% (n = 6,200); shares compounds with SENP7 block; AID 488915, 2010; inhibition, % at 12.5 µM; recombinant SENP6, Z-RLRGG-aminoluciferin luminescence
# SENP7 confirm: SENP7 protease inhibitors, retest, confirmation, biochemical, luminescence, single concentration; shares compounds with SENP7 block; AID 488917, 2010; inhibition, % at 12.5 µM; recombinant SENP7, Z-RLRGG-aminoluciferin luminescence, 40 min; actives 69% (n = 6,200)
# Casp3 select: caspase-3 protease inhibitors, confirmation, selectivity assay for SENP inhibitor project, biochemical, single concentration. shares compounds with SENP7 block. actives 60% (n = 6,200). inhibition, % at 12.5 µM. purified caspase-3, Z-DEVD-aminoluciferin luminescence, 60 min;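 active = mean inhibition above about 50%, limit read from the data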
# Luc interf: interferes with luciferase luminescence in SENP counter-screen. shares compounds with SENP7 block. inhibition, % at 12.5 µM. actives 39% (n = 6,200). Pre-incubated SENP8/Z-RLRGG-aminoluciferin, luciferase luminescence interference;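 active = mean inhibition above about 50% when retested at one dose, limit read from the data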
# Hits are given with their value; n = inactive; u = inconclusive; x = no result given.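 The calls were made as follows, unless noted: active = mean inhibition above about 50% in the one-dose retest (limit read from the data); inactive = the rest.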
SMILES,SENP1 FRET inh,SENP6 inh,Platelet DG rel,SENP8 block-1,SENP7 block,SENP8 block-2,SENP8 conf,SENP6 confirm,SENP7 confirm,Casp3 select,Luc interf
OCC[C@@H]1C[C@H](O)[C@@H](O)[C@@]2(CCCc3ccccc3O2)O1,n,n,n,n,n,n,x,x,x,x,x
O=C(Nc1ccc2c(c1)OCCO2)c1ccc2nccnc2c1,n,53,n,n,n,n,50,n,82,80,60
Clc1ccccc1/C=C/c1nc(-c2ccccn2)no1,n,96,u,95,100,n,99,100,103,98,74
O=C(Nc1nnc([C@@H]2C[C@H](O)[C@@H](CO)O2)s1)Nc1cccc(Cl)c1Cl,n,x,x,x,x,n,x,x,x,x,x
COc1ccc(C2=CN(Cc3ccccc3)CCC2=O)cc1,n,n,x,n,n,n,x,x,x,x,x
Cc1cccc(NC(=S)NNC(=O)c2csc3c2CCCC3)c1,n,n,n,61.1,n,n,n,n,n,n,n
C(=C\n1nnc2ccccc21)/c1ccccn1,n,76.4,n,73.8,79.4,n,81.0,80.4,95.8,89.3,74.4
Cc1ccc(C(=O)Nc2cccc(C(=O)O)c2)cc1,x,92,n,95,99,x,99,100,103,96,98
O=C(Nc1c(C(=O)Nc2cccc(F)c2)oc2ccccc12)c1ccc2c(c1)OCO2,n,n,n,n,n,n,x,x,x,x,x
Cc1nnc(N2CCC(C(=O)N3CCCCC3)CC2)c2nn(-c3ccc(Cl)cc3)c(C)c12,n,n,n,n,n,n,x,x,x,x,x
CC(=O)Nc1cc2nn(-c3ccccc3)nc2cc1Cl,n,69,n,n,76,n,n,n,n,n,n
O=C(Nc1ccccc1)c1cc(-c2ccccc2Cl)no1,n,88,n,69,85,n,81,81,95,69,74
CC(C)Cc1cc(C(=O)Nc2cc(Cl)ccc2Cl)no1,n,n,n,n,n,n,x,x,x,x,x
O=C(/C=C/Nc1ccccc1)c1ccc(Cl)cc1Cl,n,n,n,83,87,n,89,92,98,82,64
Cc1ccc(NC(=O)COC(=O)c2nn(C)c(=O)c3ccccc23)cc1F,n,n,x,n,n,n,x,x,x,x,x
Oc1ccccc1/C=N/Nc1nc2ccccc2o1,n,82.5,n,68.7,78.9,n,n,61.9,92.5,66.2,n
Cc1ccc(SCCC(=O)Nc2ccccc2Br)cc1,n,58,n,n,n,n,n,n,78,n,51
COc1ccc(C(=O)Nc2cccc(NC(C)=O)c2)cc1,n,x,x,x,x,n,x,x,x,x,x
